Screening results (PubChem)
GSIS activator – GLuc luminescence reporter in INS-1E cells, primary screen for activators of glucose-dependent secretion of insulin | INS-1E GLuc reporter insulin secretion, 2-3 h | activation, % at 16.6 µM | 0.61% of 370,000 active | AID 743287;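 active = lowest replicate activation of at least 40%, so every replicate reaches that level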;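 also: 0% = median of neutral control wells and 100% = median of IBMX positive control wells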
PDI inh – inhibitors of human protein disulfide isomerase; P07237; PDI insulin aggregation turbidity, A650, 90 min; inhibition, % at 10 µM; 0.052% of 350,000 active;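 active = mean inhibition across replicates of 30% or more, whatever share of single replicates reach that level; inconclusive = mean inhibition below 30% while every single replicate reaches 30%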
Target sequence (P07237 whole entry, looked up): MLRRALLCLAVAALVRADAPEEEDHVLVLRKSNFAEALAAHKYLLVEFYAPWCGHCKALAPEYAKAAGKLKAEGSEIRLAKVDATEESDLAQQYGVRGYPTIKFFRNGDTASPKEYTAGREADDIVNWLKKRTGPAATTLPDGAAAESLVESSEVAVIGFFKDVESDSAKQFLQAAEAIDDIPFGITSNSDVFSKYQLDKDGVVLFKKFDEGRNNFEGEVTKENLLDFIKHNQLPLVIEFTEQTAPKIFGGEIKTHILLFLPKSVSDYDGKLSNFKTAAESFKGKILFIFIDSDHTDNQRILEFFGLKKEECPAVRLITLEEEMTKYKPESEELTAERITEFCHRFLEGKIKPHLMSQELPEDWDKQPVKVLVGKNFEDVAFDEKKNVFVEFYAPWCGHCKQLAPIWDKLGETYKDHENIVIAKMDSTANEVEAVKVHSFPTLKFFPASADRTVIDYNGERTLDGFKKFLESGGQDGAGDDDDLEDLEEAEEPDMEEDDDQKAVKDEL
Env fusion inh – inhibitors of HIV Env-mediated cell fusion. HeLa-JRFL Env/CEM21 cell fusion, luciferase. 1.1% of 360,000 active. inhibition, % at 12.3 µM;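 active = mean replicate inhibition score of at least 50 and every replicate individually at or above 50; inconclusive = only one of the two criteria met; inactive = mean below 50 and not all replicates reaching 50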;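 also: 0% = plate neutral controls and 100% = maraviroc near 300 nM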
ERp5 inh – inhibitors of human ERp5; Q15084; ERp5 insulin aggregation, absorbance 650 nm, 90 min; inhibition, % at 9.99 µM; 0.05% of 350,000 active;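 active = mean replicate inhibition above about 25%, with every replicate also reaching it, limit read from the data, passing the limit was not always enough; inconclusive = only one of those two criteria met; inactive = neither criterion met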
FN deposition inh – fibronectin deposition inhibition; 0.086% of 350,000 active; AH1F fibroblasts, Alexa488-fibronectin deposition fluorescence, overnight; inhibition, % at 12.6 µM;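 active = mean inhibition across replicates of 30% or more, regardless of how many single replicates reach that level; inconclusive = mean under 30% yet at least half of replicates reach 30%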;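 also: positive control wells lacked labelled fibronectin entirely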
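Schedule: 1 h cell adhesion before compound, then overnight fibronectin incubation; test system: AH1F fibroblast monolayer depositing Alexa488-labelled fibronectin into matrix; quantity: 10000 AH1F cells per well; probe or stimulus: fluorescent fibronectin at 24 nM final; signal: fluorescence, ex 485 nm, em 525 nm; evaluation: percent inhibition as loss of matrix-bound fibronectin fluorescence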
* = called active by the depositor; ? = inconclusive; / = no result given; + = active, no number; [ ] = dose if it differs, or a comment. Hits are enriched below; roughly 1.4% of the tested compounds scored in any of these assays.

SMILES	GSIS activator	PDI inh	Env fusion inh	ERp5 inh	FN deposition inh
COc1ccccc1-c1nc(SCC(=O)Nc2ccccc2F)n[nH]1	1.3	9.2	69.6*	3.7	7.3
Cc1ccc(-c2nnn(CC(=O)N3CCN(c4nc5ccccc5s4)CC3)n2)cc1	211.1*	1.4	-28.8	/	-2.8
COc1ccc(S(=O)(=O)NCCc2cn3cccc(C)c3n2)cc1OC	4.0	/	-3.7	-11.0	-2.0
CN(Cc1ccc(OC(F)F)cc1)C(=O)c1ccccc1Sc1ccccc1C#N	-22.7	7.7	56.0*	-3.9	/
Cc1cccc(-n2c(SCC(=O)NCc3ccco3)nc3ccccc3c2=O)c1	/	-9.1	61.5*	/	11.1
COc1ccc(/C=C/c2cc(-c3ccc(C)cc3)o[n+]2C)cc1	-25.1	-5.4	134.2*	/	-5.7
Cc1ccc(S(=O)(=O)N(C)C[C@H]2Oc3ccc(NC(=O)CCCCCC(=O)Nc4ccccc4N)cc3CC(=O)N([C@@H](C)CO)C[C@H]2C)cc1	5.6	/	18.2[16.7 µM]	1.0	/
Cc1ccc(S(=O)(=O)Nc2ccc3c(c2)CC(=O)N([C@H](C)CO)C[C@H](C)[C@@H](CN(C)C(=O)NC2CCCCC2)O3)cc1	11.5	/	/	-3.9	/
Cc1ccc(/C=N/NC(=O)C2(C)CC2(Br)Br)cc1 (stereo not given)	-5.3	-0.9	4.7	3.8	7.0
C[C@H](CO)N1C[C@H](C)[C@H](CN(C)S(=O)(=O)c2cccs2)Oc2ccc(NC(=O)C3CCCCC3)cc2CC1=O	-4.0	/	61.1*[16.7 µM]	0.9	/
O=C(Nc1ccn(Cc2ccccc2F)n1)c1ccc(COc2ccc(Br)cc2)cc1	0.4	19.3	86.7*	/	20.9
O=C(C[C@@H]1C=C[C@@H](NC(=O)C2CCOCC2)[C@@H](CO)O1)NCc1ccncc1	4.9	/	-5.0[16.7 µM]	2.8	1.6
C[C@H](CO)N1C[C@H](C)[C@H](CN(C)S(=O)(=O)c2cccs2)Oc2c(NC(=O)CCCCCC(=O)Nc3ccccc3N)cccc2C1=O	12.0	/	/	1.5	9.8
C[C@H](CO)N1C[C@H](C)[C@@H](CN(C)S(=O)(=O)c2ccc(F)cc2)Oc2ccc(NC(=O)Cn3cnnn3)cc2CC1=O	7.4	/	0.7[16.7 µM]	9.0	/
CC(=O)Nc1ccc(S(=O)(=O)NCC(=O)OCC(=O)NCc2ccc3c(c2)OCO3)cc1	/	-1.0	22.3	1.4	-6.2
FC(F)(F)c1cc(CCN2CCNC[C@@H]2CC2CCCCC2)cc(C(F)(F)F)c1	+	9.6	85.4*	5.9	-4.2
CC(C)(C)c1ccc(C(=O)c2c[nH]c(C(=O)O)c2)cc1	-2.8	3.1	-62.1	7.1	-0.8
O=C(CNc1ccc(Br)cc1)c1ccccc1	/	10.3	-9.5	/	3.2
CC(C)CC#Cc1ccc2c(c1)O[C@@H](CN(C)S(=O)(=O)c1ccc(F)cc1)[C@H](C)CN([C@H](C)CO)S2(=O)=O	-4.9	/	43.7[16.7 µM]	5.4	-4.9
Cc1cccc(-c2ccc([C@@H]3[C@@H](CO)N4C(=O)CN(C(=O)NC5CCCCC5)C[C@H]34)cc2)c1	-11.4	/	/	9.2	/
C[C@H]1CCCCO[C@@H](CN(C)C(=O)Cc2ccccc2)[C@@H](C)CN([C@@H](C)CO)C(=O)c2cc(NS(=O)(=O)c3cccs3)ccc2O1	-9.9	/	-3.5[16.7 µM]	1.8	/
C[C@@H]1O[C@H](C2CCCC2)CC2=C1C(=O)OC(C)(C)O2	59.5*	/	11.0	2.8	-6.6
O=C(c1ccccc1)c1cc2cc(Cl)ccc2[nH]1	41.4*	-45.3	-33.7	5.1	2.8
CCC(=O)Nc1ccc2c(c1)OC[C@H](C)N(CCc1ccccc1)C[C@@H](C)[C@H](OC)CN(C)C2=O	-37.9	/	-11.8[16.7 µM]	-2.3	-7.3
Cc1cccc(-c2cccc3[nH]c4c(c23)CCN2C(=O)[C@H]3[C@H](C)ON(C)[C@H]3C[C@@H]42)c1	9.4	/	-65.8	6.8	-15.9
SMILES	GSIS activator	PDI inh	Env fusion inh	ERp5 inh	FN deposition inh
CCOC(=O)c1ccccc1NC(=O)Cn1c(-c2nonc2N)nc2ccccc21	/	-4.5	-8.4	/	+
C[C@@H]1CN([C@H](C)CO)C(=O)Cc2cc(NS(=O)(=O)c3ccccc3)ccc2O[C@H]1CN(C)C(=O)Nc1cccc2ccccc12	13.0	/	15.6[16.7 µM]	-6.0	/
CN(N=Nc1nc[nH]c1C(N)=O)C1CCCCC1	21.2	/	56.5*	2.8	-0.1
NC(=O)C1CCN(C(=O)c2cccc3ccccc23)CC1	-10.4	2.6	-1.2	-0.5	2.4
C[C@H](CO)N1C[C@H](C)[C@@H](CN(C)CC2CC2)Oc2c(NS(=O)(=O)c3ccc(Cl)cc3)cccc2C1=O	13.7	/	-21.9[16.7 µM]	-0.9	/
Cc1ccc(NC2c3ncccc3C(=O)N2C2CCCCC2)cc1 (stereo not given)	56.1*	-0.3	-17.6	/	1.5
C[C@@H]1CCCCO[C@H](CN(C)Cc2ccc(Cl)c(Cl)c2)[C@@H](C)CN([C@H](C)CO)C(=O)c2cc(NC(=O)Nc3cccc4ccccc34)ccc2O1	10.5	/	6.1[16.7 µM]	0.1	/
COc1ccc(C(=O)Nc2ccc3c(c2)C(=O)c2ccccc2C3=O)cc1OC	61.8*	-4.8	3.4	/	-12.6
Cc1ccc(S(=O)(=O)Nc2ccc3c(c2)C(=O)N([C@@H](C)CO)C[C@@H](C)[C@@H](CN(C)C(=O)Nc2ccc(C(F)(F)F)cc2)OCCCC[C@@H](C)O3)cc1	-22.6	/	12.4[16.7 µM]	-2.3	-23.1
O=C(CSc1nc2ccccc2c(=O)n1-c1ccccc1)NCc1ccc2c(c1)OCO2	109.6*	-6.2	80.2*	/	4.5
C[C@H]1CN([C@@H](C)CO)C(=O)c2cccc(NC(=O)C3CCCCC3)c2O[C@@H]1CN(C)CC1CCCCC1	6.4	/	9.5[16.7 µM]	0.5	/
Cc1cccc(NC(=S)N=Nc2c(O)n(C)c3ccc(S(=O)(=O)N4CCOCC4)cc23)c1	7.6	-8.0	58.4*	-5.8	4.4
CCn1cc(SCC(=O)NCc2ccc3c(c2)OCO3)c2ccccc21	/	/	66.8*	-0.7	9.6
CO[C@H]1CN(C)C(=O)c2ccc(NC(=O)C3CC3)cc2OC[C@@H](C)N(C(=O)CN(C)C)C[C@H]1C	10.0	/	/	0.3	-18.0
O=C(COc1nncc2ccccc12)NCC(F)(F)F	44.1*	-2.3	5.3	-2.8	-0.3
COc1ccc(NC(=O)Nc2ccc3c(c2)C(=O)N([C@@H](C)CO)C[C@H](C)[C@H](CN(C)S(=O)(=O)c2ccc(Cl)cc2)O3)cc1	-2.7	/	65.9*[16.7 µM]	-3.4	/
COCCNc1nc(NC(C)C)nc2ccsc12	81.6*	-7.2	2.5	-7.4	-0.6
C/C=C/Cn1c(N2CCCCCC2)nc2c1c(=O)[nH]c(=O)n2C	61.8*	-16.3	/	/	/
O=C(Nc1cccc(-c2ccc(N3CCCCC3)nn2)c1)c1ccc(Br)o1	10.0	-4.2	/	0.0	9.1
CC(C)(CSc1ncccn1)NS(=O)(=O)c1ccccc1	-4.9	-3.4	5.5	1.2	5.3
CCNc1ccc(C(=O)N/N=C/c2c(C)nn(-c3ccccc3)c2N2CCCC2)cc1[N+](=O)[O-]	46.4*	1.6	22.2	0.1	6.7
CCN(CC(O)CON=C1c2ccccc2-c2ccccc21)S(=O)(=O)c1ccc(Cl)cc1 (stereo not given)	3.3	12.9	76.8*	/	/
